Assay results gathered from unrelated publications.
Target: Mitogen-activated protein kinase 9 (MAPK9, Homo sapiens, UniProt P45984)

O=C1CCc2cc(Nc3cc(OC4CCOCC4)c([N+](=O)[O-])cc3Cl)ccc2N1 — remaining binding (cell-free assay, competition with immobilised ligand; 1 µM): 86%
Cn1c2c(Cl)c(Cl)ccc2c2cn[nH]c(=O)c21 — ΔTm (thermal stability, DSF; 10 µM): 0 °C
CC(C)(C)c1nc2c(s1)c1nc(N)ncc1c1ccc(NS(=O)(=O)c3c(F)cccc3F)c(F)c12 — remaining activity (enzyme activity, inhibitor, radiometric; 1 µM): 95%
COc1cc(Cl)c(C(=O)N[C@@H](CN[C@H]2CC[C@@H](N)CC2)Cc2ccc(C#N)cc2)cc1-c1ccc(CN[C@H](C)c2ccc(C)cc2)o1 — remaining activity (enzyme activity, inhibitor; 1 µM): 93%
CN(C)C(=O)Cn1cc(-c2nc([C@@](C)(c3ccc(-c4cnc(N)nc4)cc3)C3CC3)no2)cn1 — remaining binding (cell-free assay, competition with immobilised ligand; 1 µM): 75%
Cc1cnc(NC2CCOCC2)nc1-n1cnc(C(=O)NC(CN)c2cc(F)cc(Cl)c2)c1 (centres unmarked) — remaining activity (enzyme activity, inhibitor, radiometric; 1 µM): 72%
Oc1cccc(-c2nc(N3CCOCC3)c3oc4ncccc4c3n2)c1 — remaining signal (cell-free assay; 0.5 µM): 89.4%
Cc1nccc(COC(=O)N2C[C@@H]3[C@@H](CNC(=O)c4ccc5[nH]nnc5c4)[C@@H]3C2)n1 — remaining binding (cell-free assay, competition with immobilised ligand; 1 µM): 95%
Cc1cc(NC(=O)c2cccc3cc(-c4cccc5[nH]nc(N)c45)ccc23)ccc1F — activity vs control (enzyme activity, inhibitor; 0.1 µM): 86%
C[S+]([O-])c1ccc(-c2nc(-c3ccncc3)c(-c3ccc(F)cc3)[nH]2)cc1 (centres unmarked) — remaining signal (cell-free assay; 0.5 µM): 100%
CC(C)(C)C(=O)c1sc(NC2CCCCC2)nc1N — remaining activity (enzyme activity, inhibitor; 10 µM): 90%
CC(=O)N1CCC(c2ccc(C(=O)NC3=NCCN3)cc2C(F)(F)F)CC1 — remaining binding (cell-free assay, competition with immobilised ligand; 1 µM): 92%
FC(F)c1nc2ccccc2n1-c1nc(N2CCOCC2)nc(N2CCOCC2)n1 — remaining activity (enzyme activity, inhibitor; 10 µM): 87%
CC(C)(O)[C@H]1CC[C@H](Nc2ccc3ncc(-c4cccc(C(F)(F)F)c4)n3n2)CC1 — remaining activity (enzyme activity, inhibitor; 1 µM): 109%
CNC(=O)c1cc(Oc2ccc(NC(=O)Nc3ccc(Cl)c(C(F)(F)F)c3)cc2)ccn1 — inhibition (enzyme activity, inhibitor; 10 µM): 54%
Cn1c2c(c3ccc(Cl)c(Cl)c31)C(C#N)C1(CCOCC1)NC2=O (centres unmarked) — ΔTm (thermal stability, DSF; 10 µM): 0 °C
CC1=C(C#N)[C@@H](c2ccc3[nH]nc(C)c3c2)C(C#N)=C(c2ccc(Cl)cc2)N1 — remaining binding (cell-free assay, competition with immobilised ligand; 1 µM): 89.5%
COc1cc(Nc2cnc(C#N)c(O[C@H](C)CN(C)C)n2)ncc1-c1cnn(C)c1 — remaining activity (enzyme activity, inhibitor, radiometric; 1 µM): 98%
CCCS(=O)(=O)Nc1ccc(F)c(C(=O)c2c[nH]c3ncc(-c4ccc(Cl)cc4)cc23)c1F — inhibition (enzyme activity, inhibitor; 1 µM): < 10%
Cn1c2c(c3ccc(Cl)c(Cl)c31)C(C#N)C1(CCNCC1)NC2=O (racemic) — ΔTm (thermal stability, DSF; 10 µM): 0.2 °C
CN(c1ncccc1CNc1nc(Nc2ccc3c(c2)CC(=O)N3)ncc1C(F)(F)F)S(C)(=O)=O — inhibition (enzyme activity, inhibitor; 1 µM): 12.4%
Cc1ccc(NC(=O)c2ccc(CN3CCN(C)CC3)cc2)cc1Nc1nc(-c2cccnc2)cs1 — remaining signal (cell-free assay; 0.5 µM): 110%
Oc1cccc(-c2nc(N3CCOCC3)c3oc4ncccc4c3n2)c1 — remaining activity (enzyme activity, inhibitor; 10 µM): 100%
COc1cc2ncnc(Nc3ccc(Oc4ccccc4)c(C)c3C)c2cc1OC — inhibition (enzyme activity, inhibitor; 1 µM): 7%
CC/C(=N\NC(=O)NCc1cccc(O)c1)c1ccc(O)c(C)c1O — inhibition (enzyme activity, inhibitor; 0.1 µM): -4.8%
O=C1Nc2ccc(Cl)cc2C1=Cc1cc(Cl)c(O)c(Cl)c1 — remaining signal (cell-free assay; 0.5 µM): 100%
O=C(NCc1ncc(C(F)(F)F)cc1Cl)c1ccc2c(c1)C1(CCS(=O)(=O)CC1)[C@@H](C1CC1)N2S(=O)(=O)c1ccc(F)cc1 — remaining binding (cell-free assay, competition with immobilised ligand; 1 µM): 82%
CN1CCC2(CC1)NC(=O)c1c(c3ccc(Cl)c(Cl)c3n1C)C2C#N (racemic) — ΔTm (thermal stability, DSF; 10 µM): -0.2 °C
CC(C)CC(=O)N1CCc2nc(-c3ccc(Br)cc3)nc(N(C)Cc3ccccc3)c2C1 — remaining binding (cell-free assay, competition with immobilised ligand; 0.1 µM): 72%
N#CC1c2c([nH]c3c(Cl)c(Cl)ccc23)C(=O)NC12CCCCC2 (racemic) — ΔTm (thermal stability, DSF; 10 µM): 0.7 °C
CC(C)(O)c1cncc(-c2nc3ccc(F)cc3n2C2CC2)c1 — remaining binding (cell-free assay, competition with immobilised ligand; 1 µM): 100%
O=C(Nc1cnn(-c2csc(C(=O)NC3COC3)c2)c1)Nc1ccccc1Cl — remaining activity (enzyme activity, inhibitor; 5 µM): 34.1%
